Experimental data from ChEMBL document CHEMBL5131498, “Synthesis and biological evaluation of orally active prodrugs and analogs of para-aminosalicylic acid (PAS)” (Eur J Med Chem, 2022).
In brackets after ≈: the same amount, converted by molar mass.

Legend:
[1] = Metabolic stability in human plasma assessed as parent compound remaining at 1 ug/ml measured after 2 hrs by LC-MS/MS analysis; format: ADME, cell-free; conditions: at 1 µg/mL, read-out: Stability
Method in brief: (§1)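 Compound at 1 μg/mL final (from 20 μg/mL DMSO stock; 5% DMSO) incubated in K2EDTA plasma (female CD-1 mouse or human) at 37 °C with shaking. Aliquots quenched in 1:1 MeCN/MeOH with verapamil; parent and released PAS measured by high-resolution LC-MS/MS; percent parent remaining versus initial concentration at 120 min.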

[2] = Metabolic stability in CD-1 mouse plasma assessed as parent compound remaining at 1 ug/ml measured after 2 hrs by LC-MS/MS analysis; format: ADME, cell-free; conditions: at 1 µg/mL, read-out: Stability; method in brief: as §1
[3] = AUC in CD-1 mouse plasma assessed as para-aminosalicylic acid AUC at 25 mg/kg, po administered as single dose and measured up to 5 hrs by LC-MS/MS analysis; format: ADME, organism-based; design: dose 25 mg/kg, time < 5 hrs, route po; conditions: in vivo
Method in brief: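 Female CD-1 mice (n = 2) dosed once by oral gavage at 25 mg/kg in 5% dimethylacetamide:60% PEG 300:35% (5% dextrose in water). Lateral tail-vein blood into K2EDTA at 0.5, 1, 3, 5 h; plasma analysed by LC-MS/MS after MeCN precipitation with internal standard; AUC over 5 h by non-compartmental fit.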

[4] = AUC in CD-1 mouse at 25 mg/kg, po administered as single dose and measured up to 24 hrs by LC-MS/MS analysis; format: ADME, organism-based; design: dose 25 mg/kg, time < 24 hrs, route po; conditions: in vivo
Method in brief: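 Female CD-1 mice (n = 3) given a single oral gavage dose of 25 mg/kg as a 0.5% CMC/0.5% Tween 80 suspension. Tail-vein blood was drawn at 0.5, 1, 3, 5, 7 and 24 h into K2EDTA and plasma stored at −80 °C. Only PAS was quantified, by LC-MS/MS after MeCN precipitation.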

[5] = test system: Mycobacterium tuberculosis; assay: Antimycobacterial activity against Mycobacterium tuberculosis H37Rv assessed as inhibition of bacterial growth measured after 10 days by microbroth dilution method; format: functional; conditions: 240 h, time 10 day
[6] = Ratio of compound AUC to para-aminosalicylic acid AUC in CD-1 mouse; format: ADME; conditions: in vivo
[7] = test system: Mycobacterium tuberculosis; assay: Antimycobacterial activity against drug susceptible Mycobacterium tuberculosis H37Rv assessed as inhibition of bacterial growth measured after 2 weeks by microbroth dilution method; format: functional; conditions: 336 h
Method in brief: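 Diluted 1000-fold into 96-well plates with 2-fold serial compound dilutions and incubated at 37 °C for 2 weeks. Growth scored by mirror at 1 and 2 weeks. MIC is the lowest concentration completely inhibiting growth; tested in duplicate. DMSO, isoniazid and linezolid served as controls.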

[8] = AUC in CD-1 mouse at 10 mg/kg, po administered as single dose and measured up to 5 hrs by LC-MS/MS analysis; format: ADME, organism-based; design: dose 10 mg/kg, time < 5 hrs, route po; conditions: in vivo
Method in brief: (§2)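 Snapshot PK: single oral gavage at 10 mg/kg in 5% dimethylacetamide:60% PEG 300:35% (5% dextrose in water) solution to female CD-1 mice (n = 2). Tail-vein blood (K2EDTA) at 0.5, 1, 3, 5 h; plasma protein-precipitated in MeCN with internal standard, prodrug and released PAS quantified by LC-MS/MS; AUC by non-compartmental analysis.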

[9] = AUC in CD-1 mouse plasma assessed as para-aminosalicylic acid AUC at 10 mg/kg, po administered as single dose and measured up to 5 hrs by HPLC-MS/MS analysis; format: ADME, organism-based; design: time < 5 hrs, dose 10 mg/kg, route po; conditions: in vivo; method in brief: as §2
[10] = AUC in CD-1 mouse plasma assessed as para-aminosalicylic acid AUC at 25 mg/kg, po administered as single dose and measured up to 24 hrs by LC-MS/MS analysis; format: ADME, organism-based; design: dose 25 mg/kg, time < 24 hrs, route po; conditions: in vivo

| Structure (SMILES) | remaining at 2 h, 1 ug/ml [1] | remaining at 2 h, 1 ug/ml [2] | MIC90 [5] | Ratio AUC [6] | also measured |
| --- | --- | --- | --- | --- | --- |
| CC(OC(=O)c1ccc(N)cc1O)OC(=O)C(C)(C)C (centres undefined) | 0% | 0% | – | – | AUC [3]: 190 ng·h/mL |
| [N-]=[N+]=Nc1ccc(C(=O)O)c(O)c1 | – | – | 128 µM (≈ 22.9 µg/mL) | 430 | AUC [4]: 900000 ng·h/mL |
| Nc1cc(O)c(C(=O)O)cc1F | – | – | 8 µM (≈ 1.37 µg/mL) | 4.9 | AUC [4]: 10000 ng·h/mL; MIC90 [7]: 6.3 µM (≈ 1.08 µg/mL) |
| Cl.Nc1cc(O)c(C(=O)O)c(F)c1 | – | – | 64 µM | 1.2 | AUC [4]: 2400 ng·h/mL |
| CNc1ccc(C(=O)O)c(O)c1 | – | – | > 128 µM | 59 | AUC [4]: 130000 ng·h/mL |
| CC(C)OC(=O)c1ccc(N)cc1O | 93% | 94% | > 128 µM | 0.6 | AUC at 5 h [8]: 230 ng·h/mL |
| CC(C)OC(=O)OC(C)OC(=O)c1ccc(N)cc1O (centres undefined) | 24% | 0% | – | – | AUC [9]: 190 ng·h/mL |
| CNc1ccc(C(=O)OC)c(O)c1 | 96% | 90% | – | – | AUC at 5 h [8]: 78 ng·h/mL |
| Cl.Nc1ccc(C(=O)O)c(O)c1F | – | – | 32 µM | 1.9 | AUC [4]: 4000 ng·h/mL |
| Cc1oc(=O)oc1COC(=O)c1ccc(N)cc1O | 0% | 0% | – | – | AUC [3]: 250 ng·h/mL |
| CCOC(=O)c1cc(F)c(N)cc1O | – | – | > 128 µM | 0.02 | – |
| Nc1ccc(C(=O)O)c(O)c1 [AMINOSALICYLIC ACID] | – | – | 0.5 µM (≈ 0.0766 µg/mL) | 1 | AUC [10]: 3400 ng·h/mL; MIC90 [7]: 0.2 µM (≈ 0.0306 µg/mL); AUC [9]: 380 ng·h/mL |
| CCOC(=O)c1ccc(N)cc1O | 94% | 92% | 2 µM (≈ 0.362 µg/mL) | 0.1 | AUC at 5 h [8]: 44 ng·h/mL |
| CC(C)OC(=O)OCOC(=O)c1ccc(N)cc1O | 0% | 0% | – | – | AUC [9]: 19 ng·h/mL |
| CC(=O)NC[C@H]1CN(c2ccc(N3CCOCC3)c(F)c2)C(=O)O1 [LINEZOLID] | – | – | – | – | MIC90 [7]: 0.7 µM (≈ 0.236 µg/mL) |
| CC(C)(C)C(=O)OCOC(=O)c1ccc(N)cc1O | 15% | 0% | – | – | AUC [10]: 300 ng·h/mL; AUC [9]: 460 ng·h/mL |
| COC(=O)c1ccc(N)cc1O | 94% | 84% | 64 µM (≈ 10.7 µg/mL) | 0.2 | AUC at 5 h [8]: 1700 ng·h/mL; AUC [9]: 53 ng·h/mL |
